Screens (PubChem)
Compounds with a hit are over-represented: about 2.9% of the library has one in this group of screens.
HTR1E agonist = activates the human 5-HT1E serotonin receptor. P28566. CHO 5-HT1E Ga15 NFAT-bla reporter, FRET; 0% DMSO wells, 100% control agonist wells. activation, % at 6 µM. 65,000 tested, 0.69% active. AID 574;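 active = activation above a set limit, the screen-wide mean activation plus 3 SD, cut at about 8.5% in these data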;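 note: 100% = positive control agonist at 1 µM giving full maximal response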
Target sequence (P28566 whole entry, looked up): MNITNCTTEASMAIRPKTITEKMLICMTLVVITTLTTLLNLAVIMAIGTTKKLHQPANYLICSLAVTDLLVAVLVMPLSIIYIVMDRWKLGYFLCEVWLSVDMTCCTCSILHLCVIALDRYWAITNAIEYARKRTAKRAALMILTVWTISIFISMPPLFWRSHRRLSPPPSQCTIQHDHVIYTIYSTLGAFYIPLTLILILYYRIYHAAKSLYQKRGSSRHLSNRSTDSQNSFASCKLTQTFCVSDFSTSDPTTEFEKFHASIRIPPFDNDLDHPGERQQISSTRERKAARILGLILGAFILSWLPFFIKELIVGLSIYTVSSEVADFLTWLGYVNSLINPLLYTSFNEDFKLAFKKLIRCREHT
S1P1 ag pot = activates or potentiates agonism at human S1P1 receptor | S1P1 CRE-bla cells, forskolin, beta-lactamase FRET, potentiator mode; S1P1 agonist co-added at EC20, 2 nM; 100% = saturating reference agonist, 0% = basal | activation, % at 9.5 µM | 56,000 tested, 0.57% active;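 active = activation above a cutoff set at the mean activation of all tested compounds plus 3 SD, cut at about 54% in these data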;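 note: forskolin at 4 µM as EC80 and the EC20 agonist is SEW2871; 100% = SEW2871 at its EC100 plus forskolin at EC80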
5HT1a antag = antagonists of human 5-HT1a serotonin receptor. CHO 5-HT1a Ga15 NFAT-bla reporter, antagonist mode. P08908. 62,000 tested, 0.68% active. inhibition, % at 10 µM. AID 612;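 active = inhibition above the mean of all tested compounds plus 3 SD, cut at about 43% in these data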;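 note: receptor stimulated by 5-CT agonist at 100 nM near EC80; beta-lactamase reporter measured by ratiometric fluorescence of a cleavable substrate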
5HT1a ag = activates the human 5-HT1a serotonin receptor | CHO 5-HT1a Ga15 NFAT-bla reporter, FRET ratio; 0% basal, 100% maximal reference agonist | activation, % at 10 µM | 65,000 tested, 0.56% active;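 active = activation above the screen-wide mean activation plus 3 SD, cut at about 19% in these data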;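 note: 0% = DMSO wells and 100% = 5-CT at EC100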
HTR1E antagonist = antagonists of human 5-HT1E serotonin receptor. P28566. CHO 5-HT1E Ga15 NFAT-bla reporter, FRET, antagonist. inhibition, % at 6 µM. 65,000 tested, 0.99% active;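 active = inhibition above a set limit, the mean inhibition across every tested compound plus 3 SD, cut at about 29% in these data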;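 note: signal is the 460 over 535 nm emission ratio of beta-lactamase substrate; 0% = agonist plus DMSO wells and 100% = wells without agonist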
S1P3 ag = agonists of human S1P3 receptor; S1P3 NFAT-BLA reporter cells, agonism, FRET ratio; relative to 1 µM S1P, basal subtracted; activation, % at 4.5 µM; 60,000 tested, 0.1% active;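 active = activation above the screen-wide mean plus 3 SD, cut at about 4.5% in these data, passing the limit was not always enough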
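Benchmarks: high control 1 µM S1P / System: stable CHO line with human S1P3, Gα16, NFAT-BLA reporter / Dosing: single compound concentration, 4.5 µM final / Timing: 4 h compound at 37 °C, 2 h substrate at RT / Measured by: FRET β-lactamase substrate fluorescence, excitation 405 nm, 460/535 nm emission ratio, background-subtracted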
The depositor's hits bear a star; · = no result given.

SMILES	HTR1E agonist	S1P1 ag pot	5HT1a antag	5HT1a ag	HTR1E antagonist	S1P3 ag
COc1cc2c(C(=O)N3CCN(Cc4ccc5c(c4)OCO5)CC3)cn(C)c(=O)c2cc1OC	-1	·	1	0	11	·
Clc1ccccc1C1=Nn2c(nnc2-c2ccncc2)SC1	0	75*	34	-3	20	-1
Cc1cc(C)n(-c2nc(NCCO)c3c4c(sc3n2)CCCC4)n1	0	-68	-19	45*	-12	28*
CCOC(=O)c1c(C)noc1CP(=O)(c1ccccc1)c1ccccc1	-1	-1	35	-2	2	-1
COc1ccc2nc(SCc3nc(N)nc(Nc4ccccc4)n3)[nH]c2c1	2	-69	6	5	40*	1
Brc1ccccc1C1=Nn2c(nnc2-c2ccccc2)SC1	-1	6	33	-2	33*	0
COc1ccccc1N1CCN(c2ccc(-c3ccccc3)nn2)CC1	0	·	38	-1	51*	·
CCOC(=O)N1CCC(n2c(SCC(=O)NCCC3=CCCCC3)nc3ccccc3c2=O)CC1	-1	·	60*	0	19	·
COc1ccccc1N1CCN(C2=CC(=O)CCC2)CC1	32*	·	18	6	0	·
COC(=O)c1cc(CSc2nnc(-c3ccccc3)c(-c3ccccc3)n2)oc1C	0	96*	8	-2	9	4
Cc1cc(-n2c(=O)c(C#N)cc3c(=O)n4cccc(C)c4nc32)no1	3	-22	-21	49*	-4	8
O=C(Nc1nc(=O)c2ccccc2s1)c1ccccc1	0	-7	·	0	3	-3
CCn1c2ccccc2c2nc3ccccc3nc21	0	-82	-9	1	32*	1
COc1ccccc1Oc1ccc(S(=O)(=O)NCc2ccccn2)cc1	0	·	1	-1	11	·
Cc1ccc(N(CC(=O)N2CC(=O)Nc3ccccc32)S(=O)(=O)c2ccc3c(c2)OCCO3)cc1	0	·	7	0	-6	·
COc1cc2c(cc1OC)-c1cc(N3CCCCCC3)nc(=O)n1CC2	1	-78	8	1	41*	2
O=C(NCCOC(=O)c1ccncc1)c1ccccc1	0	-27	-8	-2	5	0
CCOc1ccc(-c2nc(CSCC(=O)N3CCN(c4cccc(OC)c4)CC3)c(C)o2)cc1	4	69*	4	-1	18	-1
O=C(O)c1ccc(OCC(O)Cn2cnc3ccccc32)cc1 (stereo not given)	9.3*	-3	3	0	-11	0
CCCCCCC(=O)N(O)C1CC(=O)N(Cc2ccccc2)C1=O (stereo not given)	-1	28	30	-7	30*	-2
O=C(CSc1nccc2ccccc12)N1CCN(c2ccccn2)CC1	-1	6	21	0	9	-1
CCN(CC)CCCN1C(=O)C(=O)/C(=C(/O)c2ccc3c(c2)OCO3)C1c1ccccn1 (stereo not given)	0	-5	2	0	7	-1
Cc1oc(-c2ccc(Cl)cc2)nc1CN1CCC(C(=O)NCCCN2CCOCC2)CC1	1	4	5	0	-2	0
c1ccc(CCn2nnnc2C(c2cccnc2)N2CCN(c3nc4ccccc4s3)CC2)cc1 (stereo not given)	1	-12	18	2	2	0
COc1ccc(OC)c(NC(=O)CSc2nnnn2-c2ccc3c(c2)OCO3)c1	0	-22	44*	0	-6	-1
SMILES	HTR1E agonist	S1P1 ag pot	5HT1a antag	5HT1a ag	HTR1E antagonist	S1P3 ag
Cc1cc(C(=O)CSc2nnnn2C)c(C)n1-c1cccc(F)c1	0	93*	-13	-1	-3	3
O=C(c1cc2ccccc2o1)N1CCN=C1SCc1cccnc1	0	10	1	2	-4	0
Cn1nc(CC(=O)N2CCN(c3ccccc3)CC2)c2ccccc2c1=O	0	2	7	-3	8	0
COc1ccccc1N1CCN(c2nc(-c3ccccc3)cc(C(F)(F)F)n2)CC1	-1	·	2	-3	-6	·
CCCCn1nnnc1SCC(=O)Nc1cccc(C)n1	0	-7	0	-2	2	0
COc1cc2c(cc1OC)C1=C(C#N)CCC(=O)N1CC2	0	·	8	0	49*	1
Cc1oc2cc(O)cc(O)c2c(=O)c1-c1ccc2c(c1)OCCCO2	0	93*	7	0	5	-1
COCC(C)NS(=O)(=O)c1ccc(NC(=O)C(Cc2ccccc2)NC(N)=O)cc1 (stereo not given)	-1	-4	6	-3	-8	0
Cc1nc(Nc2ccc(F)cc2)[nH]c(=O)c1CCC(C)C	0	39	52*	1	-8	-2
COc1ccc(-c2nc(N)nc(C)c2Oc2ccccc2Br)c(O)c1	0	17	31	1	-4	-2
CCn1c(=O)c(=O)[nH]c2cc(C(=O)N3CCN(c4ccccc4F)CC3)ccc21	1	-3	0	-2	-1	0
COc1ccc(CCNCc2csc3nc4ccccc4n23)cc1OC	4	46	-12	1	4	-1
O=C(Nc1nc(-c2nc3ccccc3s2)cs1)c1ccc(S(=O)(=O)N2CCOCC2)cc1	1	109*	32	-1	-9	-1
O=C(CCc1nc(-c2ccccc2)no1)NCC1CCCO1 (stereo not given)	0	6	7	-2	-1	-2
CC1CCN(Cc2c(C#N)c3ccccc3n2C)CC1	0	·	5	-5	-8	·
N#Cc1nc(COc2ccc(Cl)cc2Cl)oc1N1CCOCC1	0	-3	4	0	2	0
O=C(O)CCCNS(=O)(=O)c1cccs1	-1	-3	7	20*	11	-1
COc1ccc(CC(=O)Nc2cccc(-c3nnc(-c4ccc(C)cc4)o3)c2)cc1OC	0	2	-6	-1	34*	0
O=C(Cn1c(-c2ccccc2)noc1=O)Nc1ccc(N2CCCCCC2)cc1	0	20	4	-3	7	-1
Cc1cc(C(=O)CSc2nnnn2-c2ccc(O)cc2)c(C)n1Cc1ccc2c(c1)OCO2	1	61*	18	1	8	0
CN(C)c1cccc(C(=O)OCC(=O)NCC2CCCO2)c1 (stereo not given)	0	-1	-4	-1	3	-2
COc1cc2c(cc1OC)CN(C(=O)CSc1nnc3scc(-c4ccccc4)n13)CC2	1	-18	-14	1	-2	3
COC(=O)Cc1c(C)c2c(O)cc(C)cc2oc1=O	-1	0	-4	134*	-9	-1
CCCCn1c(SCC(=O)c2ccccc2)nc2c1c(=O)[nH]c(=O)n2C	0	-11	7	-1	3	-1
